Assay [1] addresses T1, C-X-C chemokine receptor type 4 (Homo sapiens, UniProt P61073). Briefly: Inhibition of [125I]SDF1 binding to CXCR4 transfected in CHO cells. It counts as cell-based. The essentials:
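CXCR4-expressing stable CHO transfectants were harvested with trypsin-EDTA, recovered 4-5 h in complete medium, and washed in cold PBS with 2 mg/mL BSA. Cells at 1 × 10⁷/mL were incubated with 0.1 nM [¹²⁵I]-SDF-1 for 2 h on ice with agitation. Bound label was separated by centrifugation through oil and gamma-counted.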

For assay [2], the system named is Human immunodeficiency virus 1. Briefly: Inhibition of HIV1-induced cytopathogenicity in MT4 cells. To be noted: Human immunodeficiency virus 1, MT4. It counts as functional, organism-based. The procedure, abridged:
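MT-4 cells were grown in RPMI 1640 with 10% heat-inactivated FCS and penicillin/streptomycin. Cells infected with HIV-1 IIIB (X4 strain) at MOI 0.01 were plated at 1.5 × 10⁴ cells/well with various compound concentrations. After 5 days at 37 °C in CO₂, viable cells were counted by MTT. EC50 for protection is the mean of ≥3 independent experiments.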

The target in assay [3] is T1, C-X-C chemokine receptor type 4. Briefly: Antagonist activity against CXCR4 transfected in CHO cells upto 1 uM. It counts as functional, cell-based.

Consider 38 compounds from ChEMBL document CHEMBL1139233, “Structure-activity relationships of cyclic peptide-based chemokine receptor CXCR4 antagonists: disclosing the importance of side-chain and backbone functionalities” (J Med Chem, 2007).

Each structure is given as a SMILES string. Calls of active or inactive are those of the source. The rule behind the calls is not given here.

T1 sequence (P61073 whole entry): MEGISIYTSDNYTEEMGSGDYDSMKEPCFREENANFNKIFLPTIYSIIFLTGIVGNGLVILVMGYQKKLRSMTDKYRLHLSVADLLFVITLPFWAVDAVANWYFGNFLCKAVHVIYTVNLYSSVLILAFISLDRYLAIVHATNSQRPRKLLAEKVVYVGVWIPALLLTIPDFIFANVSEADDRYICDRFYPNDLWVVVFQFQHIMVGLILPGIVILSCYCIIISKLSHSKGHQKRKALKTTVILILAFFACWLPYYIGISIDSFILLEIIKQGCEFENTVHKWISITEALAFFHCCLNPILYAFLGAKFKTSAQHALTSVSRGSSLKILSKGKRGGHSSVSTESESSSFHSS

On to `C[C@@H]1NC(=O)[C@H](CCCNC(=N)N)NC(=O)[C@H](CCCNC(=N)N)NC(=O)[C@@H](Cc2ccc(O)cc2)NC(=O)CN(C)C1=O`, for which the IC50 in assay [1] (cho) came out at 167 nM. `C[C@@H]1NC(=O)[C@H](Cc2ccc3ccccc3c2)NC(=O)[C@H](CCCNC(=N)N)NC(=O)[C@@H](CCCNC(=N)N)NC(=O)[C@@H](Cc2ccc(O)cc2)NC1=O` displayed an EC50 in assay [2] of 10000 nM. The half-inhibitory concentration (IC50) in assay [1] was determined as 92 nM. The corresponding values for `C[C@H]1NC(=O)[C@H](Cc2ccc3ccccc3c2)NC(=O)[C@H](CCCNC(=N)N)NC(=O)[C@@H](CCCNC(=N)N)NC(=O)[C@@H](Cc2ccc(O)cc2)NC1=O` are 670 nM and 11 nM.

As for `N=C(N)NCCC[C@@H]1NC(=O)[C@@H](CCCNC(=N)N)NC(=O)[C@@H](Cc2ccc(O)cc2)NC(=O)CNC(=O)[C@H](Cc2ccc3ccccc3c2)NC1=O`, a half-maximal response in assay [2] (EC50) required 390 nM. On to `CN1C(=O)[C@H](CCCNC(=N)N)NC(=O)[C@@H](CCCNC(=N)N)NC(=O)[C@@H](Cc2ccc(O)cc2)NC(=O)CNC(=O)[C@@H]1Cc1ccc2ccccc2c1`, for which, in assay [1], the IC50 turned out to be 563 nM. `CN1C(=O)[C@@H](Cc2ccc(O)cc2)NC(=O)CNC(=O)[C@H](Cc2ccc3ccccc3c2)NC(=O)[C@H](CCCNC(=N)N)NC(=O)[C@@H]1CCCNC(=N)N` displayed an EC50 in assay [2] of 1400 nM.

Compound `C[C@@H]1NC(=O)[C@H](Cc2ccc3ccccc3c2)NC(=O)[C@H](CCCNC(=N)N)NC(=O)[C@H](CCCNC(=N)N)NC(=O)[C@@H](Cc2ccc(O)cc2)NC1=O` showed an EC50 in assay [2] of 20000 nM. The compound also came in with an IC50 in assay [1] of 170 nM. Compound `N=C(N)NCCC[C@@H]1NC(=O)[C@@H](CCCNC(=N)N)NC(=O)[C@@H](Cc2ccc(O)cc2)NC(=O)[C@@H]2CCCN2C(=O)[C@H](Cc2ccc3ccccc3c2)NC1=O` came in with an IC50 in assay [1] of over 1000 nM. The same measure, in the same setting: to `CN1C(=O)CNC(=O)[C@H](Cc2ccc3ccccc3c2)NC(=O)[C@H](CCCNC(=N)N)NC(=O)[C@@H](CCCNC(=N)N)NC(=O)[C@H]1Cc1ccc(O)cc1` belongs 157 nM. `C[C@@H]1NC(=O)[C@H](Cc2ccc3ccccc3c2)NC(=O)CNC(=O)[C@@H](Cc2ccc(O)cc2)NC(=O)[C@H](CCCNC(=N)N)NC1=O`: the outcome in assay [3] was inactive. For the compound `C[C@@H]1NC(=O)[C@H](CCCNC(=N)N)NC(=O)[C@H](CCCNC(=N)N)NC(=O)[C@@H](Cc2ccc(O)cc2)NC(=O)CNC1=O`, in assay [2], the EC50 was over 120000 nM. This compound displayed an IC50 in assay [1] of over 1000 nM. Turning to `N=C(N)NCCC[C@@H]1NC(=O)[C@@H](CCCNC(=N)N)NC(=O)[C@@H](Cc2ccc(O)cc2)NC(=O)CCNC(=O)[C@H](Cc2ccc3ccccc3c2)NC1=O`, the response in assay [2] was half-maximal at 38000 nM (EC50). Also, in assay [1], the IC50 was 350 nM. `N=C(N)NCCC[C@@H]1NC(=O)[C@@H](CCCNC(=N)N)NC(=O)[C@@H](Cc2ccc(O)cc2)NC(=O)[C@H]2CCCCN2C(=O)[C@H](Cc2ccc3ccccc3c2)NC1=O` registered an IC50 in assay [1] of over 1000 nM. In turn, `C[C@@H]1NC(=O)[C@@H](Cc2ccc(O)cc2)NC(=O)CNC(=O)[C@H](Cc2ccc3ccccc3c2)NC(=O)[C@H](CCCNC(=N)N)NC1=O` registered an EC50 in assay [2] of 12000 nM. Take `N=C(N)NCCC[C@@H]1NC(=O)[C@H](CCCNC(=N)N)NC(=O)[C@@H](Cc2ccc(O)cc2)NC(=O)[C@@H]2CCCCN2C(=O)[C@H](Cc2ccc3ccccc3c2)NC1=O`: in assay [1], the IC50 is over 1000 nM. `CN1C(=O)CNC(=O)[C@H](Cc2ccc3ccccc3c2)NC(=O)[C@H](CCCNC(=N)N)NC(=O)[C@H](CCCNC(=N)N)NC(=O)[C@H]1Cc1ccc(O)cc1` yielded an IC50 in assay [1] of 128 nM.

In assay [2], `CN1C(=O)[C@H](CCCNC(=N)N)NC(=O)[C@@H](Cc2ccc(O)cc2)NC(=O)CNC(=O)[C@H](Cc2ccc3ccccc3c2)NC(=O)[C@@H]1CCCNC(=N)N` had an EC50 of 9530 nM. The concentration for half-maximal inhibition (IC50) in assay [1] came to 99 nM. Regarding `N=C(N)NCCC[C@@H]1NC(=O)[C@H](CCCNC(=N)N)NC(=O)[C@@H](Cc2ccc(O)cc2)NC(=O)[C@H]2CCCCN2C(=O)[C@H](Cc2ccc3ccccc3c2)NC1=O`, the IC50 in assay [1] is over 1000 nM. Still for that read-out and setting: to `N=C(N)NCCC[C@@H]1NC(=O)[C@H](CCCNC(=N)N)NC(=O)[C@@H](Cc2ccc(O)cc2)NC(=O)[C@@H]2CCCN2C(=O)[C@H](Cc2ccc3ccccc3c2)NC1=O` belongs over 1000 nM. On to `C[C@@H]1NC(=O)CNC(=O)[C@@H](Cc2ccc(O)cc2)NC(=O)[C@H](CCCNC(=N)N)NC(=O)[C@H](CCCNC(=N)N)NC1=O`, for which, in assay [3], the result was inactive. `C[C@@H]1NC(=O)[C@H](CCCNC(=N)N)NC(=O)[C@@H](Cc2ccc(O)cc2)NC(=O)CNC(=O)[C@H](Cc2ccc3ccccc3c2)NC1=O` returned an EC50 in assay [2] of over 120000 nM. This compound also registered an IC50 in assay [1] of over 1000 nM. On to `C[C@H]1NC(=O)[C@@H](Cc2ccc(O)cc2)NC(=O)CNC(=O)[C@H](Cc2ccc3ccccc3c2)NC(=O)[C@H](CCCNC(=N)N)NC1=O`, for which the EC50 in assay [2] amounted to 16000 nM. `CN1C(=O)[C@@H](CCCNC(=N)N)NC(=O)[C@@H](Cc2ccc(O)cc2)NC(=O)CNC(=O)[C@H](Cc2ccc3ccccc3c2)NC(=O)[C@@H]1CCCNC(=N)N` gave an EC50 in assay [2] of 782 nM. This compound yielded an IC50 in assay [1] of 21 nM. The corresponding values for `C[C@@H]1NC(=O)[C@@H](CCCNC(=N)N)NC(=O)[C@@H](Cc2ccc(O)cc2)NC(=O)CNC(=O)[C@H](Cc2ccc3ccccc3c2)NC1=O` are 60000 nM and over 1000 nM. The corresponding values for `C[C@H]1NC(=O)CNC(=O)[C@H](Cc2ccc3ccccc3c2)NC(=O)[C@H](CCCNC(=N)N)NC(=O)[C@@H](CCCNC(=N)N)NC1=O` are 29000 nM and 130 nM. `CN1C(=O)[C@@H](Cc2ccc(O)cc2)NC(=O)CNC(=O)[C@H](Cc2ccc3ccccc3c2)NC(=O)[C@H](CCCNC(=N)N)NC(=O)[C@H]1CCCNC(=N)N` gave an EC50 in assay [2] of 88 nM. Besides, in assay [1], the IC50 came to 3 nM. In assay [2], `N=C(N)NCCC[C@@H]1NC(=O)[C@H](CCCNC(=N)N)NC(=O)[C@@H](Cc2ccc(O)cc2)NC(=O)CNC(=O)[C@H](Cc2ccc3ccccc3c2)NC1=O` came in with a half-maximal effective concentration (EC50) of 160 nM. `N=C(N)NCCC[C@@H]1NC(=O)[C@H](CCCNC(=N)N)NC(=O)[C@@H](Cc2ccc(O)cc2)NC(=O)CCNC(=O)[C@H](Cc2ccc3ccccc3c2)NC1=O` registered an EC50 in assay [2] of 3000 nM. The IC50 in assay [1] amounted to 47 nM. `C[C@@H]1NC(=O)[C@H](CCCNC(=N)N)NC(=O)[C@@H](CCCNC(=N)N)NC(=O)[C@@H](Cc2ccc(O)cc2)NC(=O)CNC1=O`: the EC50 in assay [2] is over 120000 nM. Moreover, the IC50 in assay [1] is over 1000 nM. `N=C(N)NCCC[C@@H]1NC(=O)[C@@H](CCCNC(=N)N)NC(=O)[C@@H](Cc2ccc(O)cc2)NC(=O)[C@@H]2CCCCN2C(=O)[C@H](Cc2ccc3ccccc3c2)NC1=O` had a concentration for half-maximal inhibition (IC50) in assay [1] of 640 nM. The same measure, in the same setting: to `CN1C(=O)[C@H](CCCNC(=N)N)NC(=O)[C@H](CCCNC(=N)N)NC(=O)[C@@H](Cc2ccc(O)cc2)NC(=O)CNC(=O)[C@@H]1Cc1ccc2ccccc2c1` belongs 250 nM. In assay [2], `C[C@H]1NC(=O)CNC(=O)[C@H](Cc2ccc3ccccc3c2)NC(=O)[C@H](CCCNC(=N)N)NC(=O)[C@H](CCCNC(=N)N)NC1=O` showed an EC50 of 115000 nM. Moreover, in assay [1], the IC50 is over 1000 nM. In the case of `CN1CC(=O)N[C@H](Cc2ccc(O)cc2)C(=O)N[C@H](CCCNC(=N)N)C(=O)N[C@@H](CCCNC(=N)N)C(=O)N[C@@H](Cc2ccc3ccccc3c2)C1=O`, the IC50 in assay [1] worked out at 256 nM.

With `N=C(N)NCCC[C@@H]1NC(=O)[C@H](CCCNC(=N)N)NC(=O)[C@@H](Cc2ccc(O)cc2)NC(=O)[C@H]2CCCN2C(=O)[C@H](Cc2ccc3ccccc3c2)NC1=O`, the IC50 in assay [1] was over 1000 nM. For `C[C@@H]1NC(=O)CNC(=O)[C@@H](Cc2ccc(O)cc2)NC(=O)[C@@H](CCCNC(=N)N)NC(=O)[C@H](CCCNC(=N)N)NC1=O`, the result in assay [3] was inactive. On the same count and under the same terms, in the case of `C[C@@H]1NC(=O)[C@H](Cc2ccc3ccccc3c2)NC(=O)CNC(=O)[C@@H](Cc2ccc(O)cc2)NC(=O)[C@@H](CCCNC(=N)N)NC1=O` it was “inactive”.

In assay [1], `N=C(N)NCCC[C@@H]1NC(=O)[C@@H](CCCNC(=N)N)NC(=O)[C@@H](Cc2ccc(O)cc2)NC(=O)[C@H]2CCCN2C(=O)[C@H](Cc2ccc3ccccc3c2)NC1=O` came in with an IC50 of over 1000 nM.

Regarding `C[C@H]1NC(=O)[C@H](Cc2ccc3ccccc3c2)NC(=O)[C@H](CCCNC(=N)N)NC(=O)[C@H](CCCNC(=N)N)NC(=O)[C@@H](Cc2ccc(O)cc2)NC1=O`, it took 490 nM to reach a half-maximal effect in assay [2] (EC50). Moreover, the IC50 in assay [1] stood at 11 nM.
